Holding throughout (type): functional
Test [1] has as its system Mus musculus. Briefly: Percent increase in life span at dose 4 mg/kg/day in 7 mice implanted with P388 leukemia cell line for 1,8,15 scheduled day from Exp-1.
The test system of test [2] is Mus musculus. Briefly: Number of survivors of DBA2 mice on 60th day after inoculation with L1210 leukemia cell line intraperitoneally at a dose of 0.33 mg/kg/day; 0/10. The following applies: route intraperitoneal.
The test system of test [3] is Mus musculus. The test can be described thus: Number of survivors of DBA2 mice on 30th day after inoculation with L1210 leukemia cell line intraperitoneally at a dose of 4 mg/kg/day; 0/10. The following applies: route intraperitoneal.
The test system of test [4] is Mus musculus. The test can be described thus: Percent increase in life span at dose 4 mg/kg/day in 7 mice implanted with P388 leukemia cell line for 1,8,15 scheduled day from Exp-2.
The subject of test [5] is Mus musculus. Briefly: Number of survivors on 30th day at dose 8 mg/kg/day in 9 mice implanted with P388 leukemia cell line; 0 /9.
Test [6] deals with Mus musculus. Briefly: Number of survivors on 60th day at dose 65 mg/kg/day in 10 mice implanted with P388 leukemia cell line; 7/9.
The test system of test [7] is Mus musculus. Briefly: Percent increase in life span at dose 55 mg/kg/day in 7 mice implanted with P388 leukemia cell line for 1,8,15 schedule day.
Test [8] deals with Mus musculus. Briefly: Percent increase in life span of DBA2 mice after inoculation with L1210 leukemia intravenously at a dose of 65 mg/kg per day. The following applies: route intravenous. The method in brief:
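Female DBA2 mice inoculated iv on day 0 with 10^4 L1210 cells; drugs given iv as sulfate salts in physiological saline, mostly once on day 1. %ILS from all deaths and survivors as (T/C × 100) − 100; survivors scored on days 30 and 60.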

The subject of test [9] is Mus musculus. The test can be described thus: Number of survivors of DBA2 mice on 60th day after inoculation with L1210 leukemia cell line intravenously at a dose of 65 mg/kg/day; 0/10. The following applies: route intravenous.
Test [10] deals with Mus musculus. The test can be described thus: Number of survivors on 60th day at dose 60 mg/kg/day in 10 mice implanted with P388 leukemia cell line 1,5,9 scheduled days; 3/10.
The subject of test [11] is Mus musculus. Briefly: Percent increase in life span at dose 60 mg/kg/day in 10 mice implanted with P388 leukemia cell line for 1,5,9 schedule days.
In test [12] the test system is Mus musculus. Briefly: Number of survivors on 60th day at dose 20 mg/kg/day in 10 mice implanted with P388 leukemia cell line; 0/10.
Test [13] relates to Mus musculus. The test can be described thus: Number of survivors on 60th day at dose 65 mg/kg/day in 10 mice implanted with P388 leukemia cell line for 1st scheduled day; 1/10.
The test system of test [14] is Mus musculus. Briefly: Number of survivors on 60th day at dose 56 mg/kg/day in 10 mice implanted with P388 leukemia cell line; 2/10.
For test [15], the system named is Mus musculus. Briefly: Number of survivors of DBA2 mice on 60th day after inoculation with L1210 leukemia cell line intravenously at a dose of 55 mg/kg/day; 0/10. The following applies: route intravenous.
Test [16] concerns Mus musculus. The test can be described thus: Number of survivors of DBA2 mice on 60th day after inoculation with L1210 leukemia cell line intravenously at a dose of 45 mg/kg/day; 0/10. The following applies: route intravenous.
Test [17] deals with Mus musculus. The test can be described thus: Percent increase in life span at dose 65 mg/kg/day in 7 mice implanted with P388 leukemia cell line for 1,8,15 schedule day in Exp-2. The method in brief:
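Female DBA2 mice inoculated iv on day 0 with 10^5 P388 cells; iv dosing of sulfate salts in physiological saline on day 1 only or on days 1, 8 and 15. %ILS from all deaths and survivors as (T/C × 100) − 100, maximal MST 60 days; survivors scored on day 60.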

In test [18] the test system is Mus musculus. Briefly: Number of survivors on 60th day at dose 2.5 mg/kg/day in 10 mice implanted with P388 leukemia cell line for 1st scheduled day; 0/10.
The subject of test [19] is Mus musculus. The test can be described thus: Number of survivors on 60th day at dose 2 mg/kg/day in 10 mice implanted with P388 leukemia cell line for 1st scheduled day; 0/10.
In test [20] the test system is Mus musculus. The test can be described thus: Number of survivors of DBA2 mice on 60th day after inoculation with L1210 leukemia cell line intraperitoneally at a dose of 2.5 mg/kg/day; 0/10. The following applies: route intraperitoneal.
The test system of test [21] is Mus musculus. The test can be described thus: Number of survivors on 30th day at dose 7 mg/kg/day in 10 mice implanted with P388 leukemia cell line; 0/10.
The subject of test [22] is Mus musculus. Briefly: Number of survivors on 60th day at dose 2.5 mg/kg/day in 10 mice implanted with P388 leukemia cell line; 0/10.
Test [23] concerns Mus musculus. The test can be described thus: Number of survivors on 60th day at dose 10 mg/kg/day in 7 mice implanted with P388 leukemia cell line for 1,8.15 scheduled days; 0/10.
The test system of test [24] is Mus musculus. The test can be described thus: Percent increase in life span at dose 7 mg/kg/day in 9 mice implanted with P388 leukemia cell line for 1st schedule day.
The test system of test [25] is Mus musculus. Briefly: Percent increase in life span at dose 8 mg/kg/day in 7 mice implanted with P388 leukemia cell line for 1,8,15 schedule days from Exp-1.
Test [26] deals with Mus musculus. The test can be described thus: Number of survivors on 30th day at dose 6 mg/kg/day in 10 mice implanted with P388 leukemia cell line; 1/10.
Test [27] concerns Mus musculus. The test can be described thus: Number of survivors on 30th day at dose 9 mg/kg/day in 10 mice implanted with P388 leukemia cell line; 3/10.
Test [28] has as its system Mus musculus. The test can be described thus: Number of survivors of DBA2 mice on 30th day after inoculation with L1210 leukemia cell line intraperitoneally at a dose of 1 mg/kg/day; 0/10. The following applies: route intraperitoneal.
Test [29] has as its system Mus musculus. The test can be described thus: Number of survivors of DBA2 mice on 30th day after inoculation with L1210 leukemia cell line intravenously at a dose of 5.5 mg/kg/day; 0/10. The following applies: route intravenous.
The subject of test [30] is Mus musculus. Briefly: Percent increase in life span of DBA2 mice after inoculation with L1210 leukemia intravenously at a dose of 1 mg/kg per day. The following applies: route intravenous.
For test [31], the system named is Mus musculus. Briefly: Number of survivors of DBA2 mice on 30th day after inoculation with L1210 leukemia cell line intravenously at a dose of 0.5 mg/kg/day; 0/10. The following applies: route intravenous.
For test [32], the system named is Mus musculus. Briefly: Number of survivors of DBA2 mice on 60th day after inoculation with L1210 leukemia cell line intravenously at a dose of 3.5 mg/kg/day; 0/10. The following applies: route intravenous.
Test [33] has as its system Mus musculus. The test can be described thus: Number of survivors of DBA2 mice on 60th day after inoculation with L1210 leukemia cell line intraperitoneally at a dose of 2.7 mg/kg/day; 0/10. The following applies: route intraperitoneal.
Test [34] has as its system Mus musculus. Briefly: Percent increase in life span of DBA2 mice after inoculation with L1210 leukemia intravenously at a dose of 0.5 mg/kg per day. The following applies: route intravenous.
For test [35], the system named is Mus musculus. Briefly: Number of survivors of DBA2 mice on 30th day after inoculation with L1210 leukemia cell line intravenously at a dose of 2.5 mg/kg/day; 0/10. The following applies: route intravenous.
Test [36] concerns Mus musculus. The test can be described thus: Number of survivors on 30th day at dose 0.5 mg/kg/day in 10 mice implanted with P388 leukemia cell line; 0/10.
The subject of test [37] is Mus musculus. Briefly: Number of survivors of DBA2 mice on 30th day after inoculation with L1210 leukemia cell line intravenously at a dose of 3.5 mg/kg/day; 0/10. The following applies: route intravenous.
Test [38] deals with Mus musculus. Briefly: Percent increase in life span of DBA2 mice after inoculation with L1210 leukemia intravenously at a dose of 4.5 mg/kg per day. The following applies: route intravenous.

Each structure is given as a SMILES string. “And” between values parts separate entries of the source, which are not always exact repeats. Identical values can stand only once. Bounds are passed on as bounds.

Take `CC[C@]1(O)C[C@@H]2CN(CCc3c([nH]c4ccccc34)[C@@](C(=O)OC)(c3cc4c(cc3OC)N(C)[C@H]3[C@@](O)(C(=O)OC)[C@H](OC(C)=O)[C@]5(CC)C=CCN6CC[C@]43[C@@H]65)C2)C1` [VINBLASTINE]: the results for the ILS at 4 mg/kg/day in the test on Mus musculus [1] and in the test on Mus musculus [4] were 58% and 35%, respectively. Besides, the Survivors in the test with Mus musculus [2], with Mus musculus [3] and in the test with Mus musculus [5] was 0 each time.
Regarding `CCOC(=O)[C@H](Cc1c[nH]c2ccccc12)NC(=O)[C@@]1(O)[C@H](O)[C@]2(CC)C=CCN3CC[C@@]4(c5cc([C@@]6(C(=O)OC)C[C@H]7C[N@](CCc8c6[nH]c6ccccc86)C[C@](O)(CC)C7)c(OC)cc5N(C)[C@@]14C)[C@@H]32`, the Survivors was 7 in the test on Mus musculus [6]; 0 with Mus musculus [9]; 3 in the test with Mus musculus [10]; 0 in the test on Mus musculus [12]; 1 with Mus musculus [13]; 2 with Mus musculus [14]. Moreover, the Survivors with Mus musculus [15] and in the test with Mus musculus [16] was 0 throughout. Besides, the increase in life span (ILS) at 55 mg/kg/day with Mus musculus [7] is 53%. Moreover, the ILS at 65 mg/kg/day with Mus musculus [8] was determined as 71%. Further, in the test on Mus musculus [11], the ILS at 60 mg/kg/day is greater than 426%. Also, the increase in life span (ILS) in the test with Mus musculus [17] is 40% and 108%.
For `CC[C@]1(O)C[C@@H]2CN(CCc3c([nH]c4ccccc34)[C@@](C(=O)OC)(c3cc4c(cc3OC)N(C)[C@H]3[C@@](O)(C(N)=O)[C@H](O)[C@]5(CC)C=CCN6CC[C@]43[C@@H]65)C2)C1` [VINDESINE], the Survivors in the test with Mus musculus [18], in the test with Mus musculus [19], in the test with Mus musculus [20], with Mus musculus [21] and in the test on Mus musculus [22] was 0 in each case.
For `CCOC(=O)[C@@H](NC(=O)[C@@]1(O)[C@H](O)[C@]2(CC)C=CCN3CC[C@@]4(c5cc([C@@]6(C(=O)OC)C[C@H]7C[N@](CCc8c6[nH]c6ccccc86)C[C@](O)(CC)C7)c(OC)cc5N(C)[C@@]14C)[C@@H]32)[C@@H](C)CC`, the Survivors came to 0 in the test on Mus musculus [23], 1 in the test on Mus musculus [26] and 3 in the test with Mus musculus [27]. The molecule also displayed an ILS at 7 mg/kg/day in the test with Mus musculus [24] of 37%. Further, the ILS at 8 mg/kg/day with Mus musculus [25] was 119%.
In the case of `CC[C@]1(O)C[C@H]2CN(CCc3c([nH]c4ccccc34)[C@@](C(=O)OC)(c3cc4c(cc3OC)N(C=O)[C@H]3[C@@](O)(C(=O)OC)[C@H](OC(C)=O)[C@]5(CC)C=CCN6CC[C@]43[C@@H]65)C2)C1` [VINCRISTINE], the Survivors in the test with Mus musculus [28], in the test with Mus musculus [29], with Mus musculus [31], with Mus musculus [32], in the test on Mus musculus [33] and in the test with Mus musculus [35] was 0 throughout. For the same molecule, the Survivors in the test with Mus musculus [36] and in the test with Mus musculus [37] was 0 each time. Besides, in the test with Mus musculus [30], the increase in lifespan (ILS) at 1 mg/kg/day was 10.7%. The molecule also returned an increase in life span (ILS) at 0.5 mg/kg/day in the test on Mus musculus [34] of 1%. In addition, the ILS at 4.5 mg/kg/day with Mus musculus [38] was found to be 20%.

The ILS is how much longer treated animals lived than controls. A low value points to little gain in survival.

For the origin of these results see ChEMBL document CHEMBL1122917, “Vinblastin-23-oyl amino acid derivatives: chemistry, physicochemical data, toxicity, and antitumor activities against P388 and L1210 leukemias” (J Med Chem, 1985).
